Shown are actives, neighbours in structure and some others; about 3.1% of the full set was active somewhere.
MEKK3 PB1 HTS: modulators of MEKK3-MEK5 PB1 binding, primary screen, biochemical, wildtype MEKK3, multiplex bead flow cytometry, Alexa488-MEK5 | bead-based flow cytometry, Alexa488-MEK5 binding to MEKK3; actives lie on both sides; 0 = blocked by unlabeled MEK5, 100 = vehicle | binding response (% of control), % at 10 µM | 290,000 tested, 1.4% active;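 active = binding response more than 3 SD above or below the average of its plate-row segment, actives on both sides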;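 also: Alexa488 bead fluorescence after subtracting the streptavidin-only scavenger bead signal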
PREPL inhibitor: PREPL enzyme inhibitors, primary screen, biochemical, fluorescence polarization; inhibition, % at 5.96 µM; Prolyl endopeptidase-like (Homo sapiens), Q4J6C6; 320,000 tested, 0.68% active; AID 2751, 2010; recombinant PREPL, fluorescence polarization activity-based probe; in the data active = inhibition above about 43%
Target sequence (Q4J6C6 whole entry, looked up): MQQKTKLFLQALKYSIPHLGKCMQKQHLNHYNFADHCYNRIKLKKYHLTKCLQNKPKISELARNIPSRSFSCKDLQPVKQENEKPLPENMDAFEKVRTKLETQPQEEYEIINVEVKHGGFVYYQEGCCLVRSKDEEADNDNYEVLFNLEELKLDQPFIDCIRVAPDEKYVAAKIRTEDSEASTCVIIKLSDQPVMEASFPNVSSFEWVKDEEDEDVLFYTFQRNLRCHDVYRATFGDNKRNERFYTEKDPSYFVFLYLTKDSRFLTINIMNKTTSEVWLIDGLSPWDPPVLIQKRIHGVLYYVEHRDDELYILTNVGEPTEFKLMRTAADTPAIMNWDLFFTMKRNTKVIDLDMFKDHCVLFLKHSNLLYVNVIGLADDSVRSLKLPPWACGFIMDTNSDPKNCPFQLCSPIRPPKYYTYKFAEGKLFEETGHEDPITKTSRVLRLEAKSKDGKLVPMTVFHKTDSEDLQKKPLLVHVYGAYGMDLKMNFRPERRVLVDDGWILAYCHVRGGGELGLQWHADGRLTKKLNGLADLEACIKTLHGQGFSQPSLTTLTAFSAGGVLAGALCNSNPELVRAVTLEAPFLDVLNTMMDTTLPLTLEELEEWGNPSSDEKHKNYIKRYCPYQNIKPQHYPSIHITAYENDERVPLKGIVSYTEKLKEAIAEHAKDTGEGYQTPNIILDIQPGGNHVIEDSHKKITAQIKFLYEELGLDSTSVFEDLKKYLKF
UBC13 polyUb: UBC13 polyubiquitin chain formation inhibitors, primary screen, biochemical, TR-FRET, uHTS; Ubiquitin-conjugating enzyme E2 N (Homo sapiens), P61088; AID 485273, 2010; 330,000 tested, 0.47% active; inhibition, % at 20 µM; in the data active = inhibition above about 45%, passing the limit was not always enough
MEKK2wt PB1 HTS: modulators of MEK5 binding to wildtype MEKK2, primary screen, biochemical, multiplex bead flow cytometry, Alexa488-MEK5; 290,000 tested, 1.1% active; Alexa488-MEK5 binding to MEKK2 WT; actives lie on both sides; binding response (% of control), % at 10 µM; in the data active = binding response below about 67% or above about 130%
MEKK2 mut-MEK5: MEK5 binding signal on mutant MEKK2 PB1, primary screen, biochemical, multiplex bead flow cytometry, Alexa488-MEK5; Alexa488-MEK5 binding to MEKK2 mutant; percent response, % at 10 µM; 290,000 tested, 0.35% active; AID 1530, 2009; in the data active = percent response above about 24%, passing the limit was not always enough
Apaf-1 inh: inhibitors of human Apaf-1 apoptosome, primary screen, biochemical, DEVD-Rh110 fluorescence, uHTS | Apoptotic protease-activating factor 1 (Homo sapiens), O14727 | reconstituted apoptosome caspase-3 activity | inhibition, % at 20 µM | 330,000 tested, 0.71% active; active = inhibition of at least 40% at 20 µM
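Material: reconstituted apoptosome with Apaf-1, cytochrome c, caspase-9, procaspase-3, dATP / Buffer or medium: pH 7.5 Hepes buffer with CHAPS, BSA, DTT / Also added: cytochrome c with DEVD-Rh110 / Schedule: compound with Apaf-1, dATP, procaspase-3 30 min, then 50 min reaction, room temperature / Technique: rhodamine 110 fluorescence at Ex 480/Em 540 nm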
MEKK2wt confirm: modulators of MEK5 binding to wildtype MEKK2, confirmation, biochemical, single concentration, multiplex bead flow cytometry. shares compounds with MEKK3 PB1 HTS. 5,900 tested, 2.4% active. Alexa488-MEK5 binding to MEKK2 WT; actives lie on both sides. binding response (% of control), % at 10 µM; in the data active = binding response below about 16% or above about 210%; inactive = in between
MEKK2mut confirm: mutant MEKK2 PB1-MEK5 binding signal retest – biochemical, single concentration, multiplex bead flow cytometry, confirmation; percent response, % at 10 µM; AID 1893, 2009; 5,900 tested, 2% active; Alexa488-MEK5 binding to MEKK2 mutant; shares compounds with MEKK3 PB1 HTS; in the data active = percent response mostly above about 71%, no sharp cut-off; inactive = mostly below about 38%;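 also: higher means compound restores mutant binding toward wildtype level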
MEKK3 confirm: MEKK3 wild-type PB1 binding to MEK5, inhibitors, confirmation, biochemical, bead multiplex flow cytometry, single concentration, wildtype. binding response (% of control), % at 10 µM. 5,900 tested, 1.8% active. Alexa488-MEK5 binding to MEKK3; hits give low values. shares compounds with MEKK3 PB1 HTS;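 active = binding response below 72% of control, or above a set upper limit, though filed actives all read lower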;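 also: lower values mean stronger disruption of MEK5 binding to MEKK3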
Numbers stand for hits; i = inactive; nt = no result shown; [ ] = dose if it differs, or a comment.

SMILES | MEKK3 PB1 HTS | PREPL inhibitor | UBC13 polyUb | MEKK2wt PB1 HTS | MEKK2 mut-MEK5 | Apaf-1 inh | MEKK2wt confirm | MEKK2mut confirm | MEKK3 confirm
CC(C)c1ccccc1NC(=S)NC1CCN(Cc2ccccc2)CC1 | i | i | i | 138.0 | i | i | i | i | i
CCn1c(CCNC(=O)c2cccs2)nnc1SCC(=O)Nc1ccc(Cl)cc1 | i | i | i | i | i | i | nt | nt | nt
CCOc1ccc(-n2cc(C(=O)Nc3cccc(Cl)c3)c3cc(OC)c(OC)cc3c2=O)cc1 | 2.0[inhibitor] | i | i | 3.0[inhibitor] | i | i | i | i | i
CN(C)c1nc(N/N=C/c2ccccc2O)nc(Nc2ccc(F)cc2)n1 | i | i | i | 140 | i | i | i | i | i
CC1CCN(CCCNC(=O)C2CCN(S(=O)(=O)N3CCCCC3)CC2)CC1 | 123.0 | i | i | i | i | i | i | i | i
COc1ccc(N2CSC3=C(C#N)C(c4cccs4)CC(=O)N3C2)cc1 (centres undefined) | i | i | i | i | i | i | nt | nt | nt
O=C(CN1CCC(C(=O)c2ccc(F)cc2)CC1)Nc1ccc(F)cc1 | 46[inhibitor] | i | i | i | i | i | i | i | i
CC(C)(c1ccccc1)c1ccc(OCCCNCCO)cc1 | i | i | i | 145 | i | i | i | i | i
Cc1oc(-c2ccc(Cl)cc2)cc1C(=O)NC1CCN(Cc2ccccc2)CC1 | i | i | i | 175.0 | i | i | i | i | i
O=C(Nc1ccc(C(=O)NCCCN2CCCCC2)cc1)C1=CSCCO1 | i | i | i | i | i | i | nt | nt | nt
COc1ccc2oc(C(=O)OCc3nnc(-c4ccccc4)o3)c(C)c2c1 | nt | i | i | nt | nt | i | nt | nt | nt
COc1ccc(NC(=S)NC2CC3CCCC(C2)N3C2CC2)cc1 (centres undefined) | 135 | i | i | i | i | i | i | i | i
CC1CC(C)CN(C(=O)COC(=O)CN2C(=O)c3ccccc3C2=O)C1 (centres undefined) | nt | i | i | nt | nt | i | nt | nt | nt
O=C(NNC(=O)c1n[nH]c2ccccc12)c1ccccc1 | nt | nt | i | nt | nt | i | nt | nt | nt
CCC(C)Sc1ccc(-c2nc3ccccn3c2NCc2ccccc2)cc1OC (centres undefined) | nt | i | i | nt | nt | i | nt | nt | nt
c1ccc(CN2CCN(C3=Nc4cccc5cccc3c45)CC2)cc1 | nt | nt | i | nt | nt | i | nt | nt | nt
CN(CC(=O)Nc1ccc(Cl)c(C(F)(F)F)c1)C(=O)COC(=O)C1CC2CCCC(C1)C2=O (centres undefined) | nt | i | i | nt | nt | i | nt | nt | nt
COc1ccccc1NC(=O)NCCCl | 5.0[inhibitor] | i | i | 1.0[inhibitor] | i | i | i | i | i
C/C=C/c1ccc(OCC(=O)N(CCOC)c2c(N)n(CCCC)c(=O)[nH]c2=O)c(OC)c1 | nt | i | i | nt | nt | i | nt | nt | nt
S=C(Nc1ccccc1Cl)NC1CCN(Cc2ccccc2)CC1 | 69.0[inhibitor] | i | i | i | i | i | i | i | i
CCN(CC)S(=O)(=O)c1ccc(N2CCCC2)c(NC(=O)C2=NN(c3ccccc3)C(=O)CC2)c1 | nt | i | i | nt | nt | i | nt | nt | nt
COc1ccc2oc(C(=O)Nc3ccc(S(=O)(=O)N(C)C4CCN(C)CC4)cc3)c(C)c2c1 | i | i | i | 157.0 | i | i | i | i | i
CCOc1ccc(C2N(c3cc(C)on3)C(=O)C3CCCN32)cc1OC (centres undefined) | -1.0[inhibitor] | i | i | -2.0[inhibitor] | i | i | i | i | i
Cc1ccc(C)c(NC(=S)N=Nc2c(O)n(C)c3ccc(S(=O)(=O)N4CCOCC4)cc23)c1 | 62[inhibitor] | i | i | i | i | i | i | i | i
O=C(c1ccc([N+](=O)[O-])cc1)N(C1=NCCCCS1)c1ccccc1 | 79[inhibitor] | i | i | i | i | i | i | i | i
SMILES | MEKK3 PB1 HTS | PREPL inhibitor | UBC13 polyUb | MEKK2wt PB1 HTS | MEKK2 mut-MEK5 | Apaf-1 inh | MEKK2wt confirm | MEKK2mut confirm | MEKK3 confirm
CN(CC(=O)Nc1ccc(Cl)c(C(F)(F)F)c1)C(=O)/C=C/c1cccs1 | nt | i | i | nt | nt | i | nt | nt | nt
CCOc1ccccc1CN1CCN(C2CCN(c3ccccc3F)CC2)CC1CCO (centres undefined) | 75.0[inhibitor] | i | i | i | i | i | i | i | i
COc1ccc(/C(C)=N\NS(=O)(=O)c2ccccc2)cc1OC | 132.0 | i | i | i | i | i | i | i | i
O=C(c1ccc2c(Cl)c3c(nc2c1)CCCC3)N1CCN(c2ccc(F)cc2)CC1 | i | i | i | i | i | i | nt | nt | nt
CCc1ccccc1NC(=S)NC1CC2CCC(C1)N2Cc1ccco1 (centres undefined) | i | i | i | i | i | i | nt | nt | nt
CCCN1CNC(=S)N(c2ccc(C(=O)OCC)cc2)C1 | i | i | i | i | i | i | nt | nt | nt
COc1cc(CN(C(=O)c2cccs2)C2CCS(=O)(=O)C2)cc(OC)c1OC (centres undefined) | i | i | i | i | i | i | nt | nt | nt
CN(C)CCN1C(=O)c2oc3ccccc3c(=O)c2C1c1cccc(Br)c1 (centres undefined) | i | i | i | i | i | i | nt | nt | nt
CC1CN(C(=O)CSc2nnc(-c3ccccc3)o2)CC(C)O1 (centres undefined) | i | i | i | i | i | i | nt | nt | nt
Cc1ccc(S(=O)(=O)NCC(=O)NCC2CCCCC2)cc1C | i | i | i | i | i | i | nt | nt | nt
CCOc1ccc(Nc2nc(N3CCCCC3)nc(N3CCCCC3)n2)cc1 | 78[inhibitor] | i | i | i | i | i | i | i | i

Bioassay records deposited in PubChem BioAssay by several laboratories.
